The source made the active and inactive calls. The calls are words filed in the database; no cut-off is given here.
Tests used:
[1] = target: T1, Kinesin-like protein KIF2C (Homo sapiens, UniProt Q99661); experiment: Inhibition of cloned human MCAK
T1 sequence (Q99661 whole entry): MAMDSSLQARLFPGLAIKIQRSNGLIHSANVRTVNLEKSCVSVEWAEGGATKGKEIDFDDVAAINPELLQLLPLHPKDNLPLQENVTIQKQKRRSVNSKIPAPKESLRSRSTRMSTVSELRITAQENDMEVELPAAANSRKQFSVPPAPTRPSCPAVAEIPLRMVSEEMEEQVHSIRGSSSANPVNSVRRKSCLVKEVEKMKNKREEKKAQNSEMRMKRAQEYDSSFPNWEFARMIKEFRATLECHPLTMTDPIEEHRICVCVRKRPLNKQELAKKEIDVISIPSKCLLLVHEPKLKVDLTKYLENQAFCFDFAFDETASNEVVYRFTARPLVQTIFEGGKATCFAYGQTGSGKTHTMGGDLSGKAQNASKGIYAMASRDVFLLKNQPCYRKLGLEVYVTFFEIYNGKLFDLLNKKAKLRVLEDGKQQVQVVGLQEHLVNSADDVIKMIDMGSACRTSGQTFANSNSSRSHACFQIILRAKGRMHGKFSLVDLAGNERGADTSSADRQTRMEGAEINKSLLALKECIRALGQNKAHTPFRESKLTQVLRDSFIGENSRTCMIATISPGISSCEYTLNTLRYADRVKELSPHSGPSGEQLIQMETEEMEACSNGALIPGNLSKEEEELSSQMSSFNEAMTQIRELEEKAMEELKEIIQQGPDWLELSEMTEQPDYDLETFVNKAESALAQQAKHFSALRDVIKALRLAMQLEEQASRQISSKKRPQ

[2] = Half life in rat at 1 mg/kg, iv; format: ADME, organism-based; set-up: dose 1 mg/kg, route intravenous; conditions: in vivo
[3] = test system: KB-v; experiment: Inhibition of tumor growth in human KB-v cells expressing MDR1 xenografted clr:NU/NU-nuBR mouse assessed as change in tumor volume at 20 mg/kg, ip administered qd x 5 dosing schedule relative to control; format: functional, organism-based; set-up: dose 20 mg/kg
In short: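 Nude mice bearing contralateral sc KB-3-1 (2.5 million) and KB-v-1 (9 million) flank tumors, 250-500 mm³ at day 13-14, groups of 10-12. Paclitaxel 20 mg/kg/day ip in ethanol/Cremophor/saline (10:10:80), qd × 5. Volumes by calipers, (W² × L)/2, change from initial; % T/C versus control.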

[4] = species on record: Mus musculus; experiment: Toxicity in naive mouse assessed as neutopenia after 6 days; format: organism-based; conditions: in vivo, 144 h
In short: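 Naive mice dosed under protocols varying dose, vehicle and frequency, with survival as the end point; peripheral blood counts, including neutrophils, followed after dosing.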

[5] = test system: PTX10; experiment: Inhibition of tumor growth in paclitaxel-resistant human PTX10 cells carries tubulin mutation xenografted clr:NU/NU-nuBR mouse assessed as change in tumor volume at 100 mg/kg, sc administered q4d x 3 dosing schedule relative to control
[6] = Toxicity in clr:NU/NU-nuBR mouse assessed as maximum tolerated dose after 24 hrs; format: organism-based; conditions: in vivo
In short: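 Naive, non-xenografted mice, in a large cohort. Drug was given by continuous delivery from subcutaneously implanted osmotic minipumps over 24 h. The maximum tolerated dose was set with survival as the end point, and peripheral blood counts were followed to assess myelosuppression.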

[7] = target: Voltage-gated inwardly rectifying potassium channel KCNH2 (Homo sapiens, UniProt Q12809)
Voltage-gated inwardly rectifying potassium channel KCNH2, sequence (Q12809 whole entry): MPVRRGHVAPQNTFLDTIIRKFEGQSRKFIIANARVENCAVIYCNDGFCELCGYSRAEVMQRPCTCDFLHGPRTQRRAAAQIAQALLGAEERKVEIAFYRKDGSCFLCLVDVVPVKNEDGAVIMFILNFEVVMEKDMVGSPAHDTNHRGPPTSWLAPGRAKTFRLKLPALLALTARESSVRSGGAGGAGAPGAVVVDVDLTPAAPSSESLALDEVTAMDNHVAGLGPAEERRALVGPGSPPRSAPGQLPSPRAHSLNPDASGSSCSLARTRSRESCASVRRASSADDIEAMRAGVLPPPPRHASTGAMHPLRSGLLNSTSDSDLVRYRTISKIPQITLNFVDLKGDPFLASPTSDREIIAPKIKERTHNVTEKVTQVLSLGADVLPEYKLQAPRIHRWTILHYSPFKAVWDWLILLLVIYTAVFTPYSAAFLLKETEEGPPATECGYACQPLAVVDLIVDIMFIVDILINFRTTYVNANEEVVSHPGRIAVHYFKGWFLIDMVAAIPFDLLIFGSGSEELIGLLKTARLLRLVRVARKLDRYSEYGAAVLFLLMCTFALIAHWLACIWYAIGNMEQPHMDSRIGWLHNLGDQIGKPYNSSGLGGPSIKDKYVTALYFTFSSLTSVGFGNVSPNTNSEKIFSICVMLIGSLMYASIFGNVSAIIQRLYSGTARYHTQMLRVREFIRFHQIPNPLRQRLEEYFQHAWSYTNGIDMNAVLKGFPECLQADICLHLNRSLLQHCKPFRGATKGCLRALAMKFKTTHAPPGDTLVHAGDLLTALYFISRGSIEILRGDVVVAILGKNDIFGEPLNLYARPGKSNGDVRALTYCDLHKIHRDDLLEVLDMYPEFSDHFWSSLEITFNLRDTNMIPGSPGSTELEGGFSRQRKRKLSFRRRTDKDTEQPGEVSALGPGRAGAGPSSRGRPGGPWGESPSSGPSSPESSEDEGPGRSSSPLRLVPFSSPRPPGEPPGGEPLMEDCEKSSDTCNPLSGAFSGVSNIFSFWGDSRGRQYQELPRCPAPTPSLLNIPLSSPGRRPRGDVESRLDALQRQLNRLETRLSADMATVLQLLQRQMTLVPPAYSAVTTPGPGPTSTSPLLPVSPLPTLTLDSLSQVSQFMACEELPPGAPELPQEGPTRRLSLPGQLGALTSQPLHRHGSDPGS

[8] = test system: A2780; experiment: Induction of mitotic arrest in human A2780 cells expressing MDR1 after 16 hrs; format: functional, cell-based; conditions: A2780, 16 h
[9] = Effect on […] formation in human […] cells assessed as mitotic spindles at 50 nM after 16 hrs by fluorescence microscopy; format: functional
In short: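 A2780 cells grown in slide chambers, exposed 16 h to 5 or 50 nM compound or 0.1% DMSO. Fixed/permeabilized in PIPES buffer pH 6.8 with Triton X-100 and 4% formaldehyde, blocked with 2% BSA, stained with anti-α-tubulin (DM1, 12 h 4 °C), FITC secondary and Hoechst 33342; spindles viewed by fluorescence microscopy.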

[10] = Induction of apoptosis in human […] cells assessed as caspase 3 activation after 48 hrs by fluorescent assay; format: functional, cell-based
In short: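 A2780 cells seeded 20 000/well, grown overnight, then treated in triplicate 48 h with vehicle or compound, 300 to 0.415 nM (7-point, 3-fold series), 0.1% DMSO final.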

[11] = target: Kinesin-like protein KIF3A (Homo sapiens, UniProt Q9Y496); experiment: Inhibition of cloned human Kif3A
Kinesin-like protein KIF3A, sequence (Q9Y496 whole entry): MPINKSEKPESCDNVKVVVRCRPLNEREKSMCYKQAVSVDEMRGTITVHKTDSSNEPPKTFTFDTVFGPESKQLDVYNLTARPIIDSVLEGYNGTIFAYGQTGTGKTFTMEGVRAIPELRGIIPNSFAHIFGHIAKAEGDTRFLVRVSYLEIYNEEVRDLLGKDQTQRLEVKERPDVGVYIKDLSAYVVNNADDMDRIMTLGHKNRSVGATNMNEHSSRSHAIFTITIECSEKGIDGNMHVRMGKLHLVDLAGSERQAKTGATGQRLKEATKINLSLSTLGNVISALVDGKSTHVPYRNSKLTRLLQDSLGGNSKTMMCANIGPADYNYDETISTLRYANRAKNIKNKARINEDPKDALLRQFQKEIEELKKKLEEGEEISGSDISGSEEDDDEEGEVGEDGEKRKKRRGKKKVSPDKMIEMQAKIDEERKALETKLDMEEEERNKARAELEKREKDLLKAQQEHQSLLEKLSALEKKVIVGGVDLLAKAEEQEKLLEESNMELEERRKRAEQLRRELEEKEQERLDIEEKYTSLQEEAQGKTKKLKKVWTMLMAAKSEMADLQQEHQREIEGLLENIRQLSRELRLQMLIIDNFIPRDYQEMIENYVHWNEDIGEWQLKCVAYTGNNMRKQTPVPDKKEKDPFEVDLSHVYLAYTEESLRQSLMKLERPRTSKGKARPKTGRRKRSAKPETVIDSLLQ

[12] = target: T2, Kinesin-like protein KIF23 (Homo sapiens, UniProt Q02241); experiment: Inhibition of cloned human MKLP1
T2 sequence (Q02241 whole entry): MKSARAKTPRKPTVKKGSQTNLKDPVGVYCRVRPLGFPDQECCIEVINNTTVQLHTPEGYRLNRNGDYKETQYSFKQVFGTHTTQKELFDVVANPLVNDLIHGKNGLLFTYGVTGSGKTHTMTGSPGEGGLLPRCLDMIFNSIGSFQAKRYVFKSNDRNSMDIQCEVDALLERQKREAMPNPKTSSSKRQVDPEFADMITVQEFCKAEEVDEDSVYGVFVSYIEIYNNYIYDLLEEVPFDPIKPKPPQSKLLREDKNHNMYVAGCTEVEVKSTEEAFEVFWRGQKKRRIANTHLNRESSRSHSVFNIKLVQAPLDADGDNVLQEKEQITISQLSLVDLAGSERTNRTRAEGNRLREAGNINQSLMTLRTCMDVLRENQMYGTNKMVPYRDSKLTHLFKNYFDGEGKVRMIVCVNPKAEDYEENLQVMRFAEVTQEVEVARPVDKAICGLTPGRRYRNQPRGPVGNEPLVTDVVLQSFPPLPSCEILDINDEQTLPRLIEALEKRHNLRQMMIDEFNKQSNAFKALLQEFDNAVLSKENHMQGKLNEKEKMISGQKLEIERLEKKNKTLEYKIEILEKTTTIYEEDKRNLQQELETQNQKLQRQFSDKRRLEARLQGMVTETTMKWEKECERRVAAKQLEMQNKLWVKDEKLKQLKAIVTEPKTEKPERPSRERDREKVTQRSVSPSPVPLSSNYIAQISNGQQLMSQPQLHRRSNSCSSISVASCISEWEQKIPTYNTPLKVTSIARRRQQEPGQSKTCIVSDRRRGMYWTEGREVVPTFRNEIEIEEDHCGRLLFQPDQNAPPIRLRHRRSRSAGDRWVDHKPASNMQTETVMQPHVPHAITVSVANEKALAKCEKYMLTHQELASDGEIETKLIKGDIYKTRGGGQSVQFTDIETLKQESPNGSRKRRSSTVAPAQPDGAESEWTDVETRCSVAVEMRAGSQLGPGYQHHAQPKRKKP

[13] = Inhibition of tubulin polymerization at 20 uM
In short: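 Tubulin at 2.5 mg/mL with 0.5 mM GTP in 80 mM K-PIPES pH 6.8, 1 mM MgCl2, 1 mM EGTA; compound at 20 µM final from DMSO; 37 °C. Light scattering read at 320 and 340 nm every 30 s for 75 min, with paclitaxel and colchicine (20 µM) controls.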

Question: With CN1CC[C@H](N(C)C(=O)N2CC(c3cc(F)ccc3F)=C[C@@]2(CO)c2ccccc2)[C@H](F)C1 as the molecule, how does the IC50 [1] read?
Answer: > 50 µM

Question: What about the half-life [2] of the same molecule?
Answer: 1 h

Question: What about the Activity [3] of the same molecule?
Answer: inactive

Question: And the Activity [4]?
Answer: Toxic

Question: And the Activity [5]?
Answer: Active

Question: What about the MTD at 24 h [6] of the same molecule?
Answer: 12 mg/kg

Question: And the IC50 [7]?
Answer: 20.5 µM

Question: And the EC50 [8]?
Answer: 0.0053 µM

Question: What about the Activity [9] of the same molecule?
Answer: 90%

Question: And the EC50 [10]?
Answer: 0.0027 µM

Question: And the IC50 [11]?
Answer: > 50 µM

Question: What about the IC50 [12] of the same molecule?
Answer: > 50 µM

Question: And the Activity [13]?
Answer: inactive

Reference: ChEMBL document CHEMBL1155077, “Kinesin spindle protein (KSP) inhibitors. 9. Discovery of (2S)-4-(2,5-difluorophenyl)-n-[(3R,4S)-3-fluoro-1-methylpiperidin-4-yl]-2-(hydroxymethyl)-N-methyl-2-phenyl-2,5-dihydro-1H-pyrrole-1-carboxamide (MK-0731) for the treatment of taxane-refractory cancer” (J Med Chem, 2008)
